Source: ChEMBL document CHEMBL1157930, “Design, synthesis, biological evaluation and computational investigation of novel inhibitors of dihydrofolate reductase of opportunistic pathogens” (Bioorg Med Chem, 2010)

Columns and labels:
[1] = target: T1, Bifunctional dihydrofolate reductase-thymidylate synthase (Toxoplasma gondii) (UniProt Q07422); test: Inhibition of Toxoplasma gondii DHFR by continuous spectrophotometric assay
T1 sequence (whole entry): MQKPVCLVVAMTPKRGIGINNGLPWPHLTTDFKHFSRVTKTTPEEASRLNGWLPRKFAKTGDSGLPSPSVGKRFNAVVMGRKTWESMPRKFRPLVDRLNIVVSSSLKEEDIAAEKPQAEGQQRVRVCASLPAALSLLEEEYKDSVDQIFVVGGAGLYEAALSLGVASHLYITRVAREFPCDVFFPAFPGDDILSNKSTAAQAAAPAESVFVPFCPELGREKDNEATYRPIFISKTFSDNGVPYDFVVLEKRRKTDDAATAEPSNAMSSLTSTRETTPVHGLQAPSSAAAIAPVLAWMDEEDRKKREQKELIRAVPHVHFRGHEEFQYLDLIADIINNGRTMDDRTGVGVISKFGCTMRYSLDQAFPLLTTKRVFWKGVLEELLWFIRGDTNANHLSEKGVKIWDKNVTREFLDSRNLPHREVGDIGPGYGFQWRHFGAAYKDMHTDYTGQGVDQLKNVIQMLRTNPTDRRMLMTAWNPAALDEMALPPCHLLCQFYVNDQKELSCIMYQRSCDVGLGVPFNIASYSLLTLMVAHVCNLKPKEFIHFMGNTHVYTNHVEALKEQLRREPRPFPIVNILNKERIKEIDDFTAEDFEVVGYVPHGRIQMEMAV
In short: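 Toxoplasma gondii DHFR was assayed continuously by spectrophotometry, following NADPH oxidation at 340 at 37 °C with saturating substrate and cofactor, in triplicate. […]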

[2] = target: T2, Dihydrofolate reductase (Pneumocystis carinii) (UniProt P16184); test: Inhibition of Pneumocystis carinii DHFR at IC50 by continuous spectrophotometric assay
T2 sequence (whole entry): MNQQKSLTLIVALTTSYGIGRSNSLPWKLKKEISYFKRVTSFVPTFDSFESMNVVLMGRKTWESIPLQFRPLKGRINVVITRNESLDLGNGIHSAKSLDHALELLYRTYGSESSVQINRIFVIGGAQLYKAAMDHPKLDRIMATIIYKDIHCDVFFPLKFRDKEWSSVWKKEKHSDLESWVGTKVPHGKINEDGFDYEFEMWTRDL
In short: (§1)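 Continuous spectrophotometric assay of pathogen (pc, tg, ma) or rat liver DHFR. NADPH oxidation was followed at 340, at 37 °C, with substrate and cofactor both saturating. […]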

[3] = target: T1, Bifunctional dihydrofolate reductase-thymidylate synthase (Toxoplasma gondii); test: Inhibition of Toxoplasma gondii DHFR at IC50 by continuous spectrophotometric assay; design: concentration or dose not given beside the values; in short: as §1
[4] = target: T3, Dihydrofolate reductase (Mycobacterium avium) (UniProt O30463); test: Inhibition of Mycobacterium avium DHFR at IC50 by continuous spectrophotometric assay; in short: as §1
T3 sequence (whole entry): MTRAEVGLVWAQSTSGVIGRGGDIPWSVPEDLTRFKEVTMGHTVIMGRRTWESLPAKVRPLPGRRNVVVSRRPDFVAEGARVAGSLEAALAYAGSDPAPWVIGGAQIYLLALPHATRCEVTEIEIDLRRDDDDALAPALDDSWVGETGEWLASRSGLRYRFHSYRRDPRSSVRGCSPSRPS

[5] = target: T4, Dihydrofolate reductase (Rattus norvegicus) (UniProt Q920D2); test: Inhibition of rat liver DHFR at IC50 by continuous spectrophotometric assay; in short: as §1
T4 sequence (whole entry): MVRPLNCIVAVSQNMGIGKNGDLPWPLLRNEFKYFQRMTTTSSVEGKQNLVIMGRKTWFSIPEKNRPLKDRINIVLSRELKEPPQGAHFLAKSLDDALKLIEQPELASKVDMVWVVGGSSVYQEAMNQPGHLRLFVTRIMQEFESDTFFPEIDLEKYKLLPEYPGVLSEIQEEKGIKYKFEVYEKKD

[6] = Selectivity ratio of IC50 for rat liver DHFR to IC50 for Pneumocystis carinii DHFR
In short: (§2)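 The ratio is rat liver DHFR IC50 divided by pathogen DHFR IC50. Both IC50s come from triplicate continuous spectrophotometric assays following NADPH oxidation at 37 °C, with substrate and cofactor saturating.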

[7] = Selectivity ratio of IC50 for rat liver DHFR to IC50 for Toxoplasma gondii DHFR; in short: as §2
[8] = Selectivity ratio of IC50 for rat liver DHFR to IC50 for Mycobacterium avium DHFR; in short: as §2

inhibition [2] [%] | inhibition [4] [%] | inhibition [5] [%] | IC50 selectivity ratio (rat liver / P. carinii DHFR) [6] | Ratio IC50 [8] | SMILES | Activity [1] [µM] | inhibition [3] [%] | Ratio IC50 [7]
0 | 12 | 12 | – | – | COc1cc(COc2cc(N)nc(N)n2)cc(OC)c1OC | 145 | 10 | –
– | 9 | – | 0.85 | – | Nc1ncc(CNc2cccc3ccccc23)c(N)n1 | 22.1 | – | 5.78
– | – | – | 14.5 | 22.5 | Nc1ncc(CSc2nc3ccccc3o2)c(N)n1 | 160 | – | 3.25
– | – | – | 4.79 | 209 | CN(Cc1cnc(N)nc1N)c1cccc2ccccc12 | 3.49 | – | 52.7
– | 15 | 0 | > 15.7 | – | Nc1ncc(COS(=O)(=O)c2ccc3ccccc3c2)c(N)n1 | 124 | 13 | –

The next lines start with the compound.

SMILES | inhibition [2] [%] | inhibition [4] [%] | inhibition [5] [%] | IC50 selectivity ratio (rat liver / P. carinii DHFR) [6] | Ratio IC50 [8] | Activity [1] [µM] | inhibition [3] [%] | Ratio IC50 [7]
Cc1ccc(COc2ccc(C(=O)/C=C/c3cnc(N)nc3N)cc2)cc1 | 2 | 4 | 0 | – | – | 117 | 10 | –
COc1ccc(C(=O)/C=C/c2cnc(N)nc2N)cc1 | 4 | 14 | – | – | – | 151 | 15 | –
Nc1nc(N)nc(CN2c3ccccc3Sc3ccc(Cl)cc32)n1 | – | 5 | 8 | – | – | 397 | – | –
Nc1cc(OCCN2c3ccccc3C=Cc3ccccc32)nc(N)n1 | – | – | 39 | – | > 51.4 | 3.35 | – | > 35.8
COc1ccc(NCc2cnc(N)nc2N)cc1 | – | 0 | 0 | – | – | 44 | 7 | –
Nc1ncc(CN2c3ccccc3CCc3ccccc32)c(N)n1 | – | – | – | 1.89 | 14.4 | 0.14 | – | 11.5
Nc1ncc(CN2c3ccccc3C=Cc3ccccc32)c(N)n1 | – | – | 15 | > 5 | > 20 | 8.07 | – | > 16
Nc1nc(N)c2cc(COC(=O)c3c4ccccc4cc4ccccc34)ccc2n1 | – | – | – | 0.43 | 0.21 | 0.67 | – | 0.31
Nc1nc(N)c2nc(CN3c4ccccc4C=Cc4ccccc43)cnc2n1 | – | – | – | – | 367 | 0.043 | – | 102
Nc1nc(N)nc(CN2c3ccccc3CCc3ccccc32)n1 | – | 9 | 0 | – | – | 140 | 10 | –
Nc1nc(N)nc(CN2c3ccccc3Sc3ccccc32)n1 | – | 4 | 16 | – | – | 143 | 15 | –
